Experimental data as given in the RNAGym collection of RNA variant scans (doi:10.1126/science.aae0568).
Variants at the floor of the assay were thinned out.

B1: tRNA (parent)
chain: GUUCCGUUGGCGUAAUGGUAACGCGUCUCCCUCCUAAGGAGAAGACUGCGGGUUCGAGUCCCGUACGGAACG

Variants of: B1
Assay: yeast fitness relative to wild type (ratio to wild type); higher = fitter; tRNA-Arg(CCU), competitive growth, 37 C, YPD
Method in brief: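 Amplicons of the tRNA-Arg(CCU) gene were sequenced, 100-nucleotide paired-end, from the start population and from each end population of a pooled yeast competition. The competition, in six parallel replicates, lasted 24 hours in YPD at 37°C. Fitness relative to wild type was calculated from changes in genotype frequencies. Genotypes had to have ≥ 100 starting reads, and estimates < 0.5 were set to 0.5.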

| Variant | yeast fitness |
| --- | --- |
| C34G C66A | 0.543 |
| C33U C49A G63C | ≤ 0.5 |
| C34A A37U G44A G51A C55A | 0.603 |
| A36C U47A G48C U54G A65C | 0.6 |
| A36C A57C A70G | 0.552 |
| A36G A65G A70G | 0.639 |
| A36C A70U | 0.703 |
| C34G A37C | 0.554 |
| A36G U64G C66A | ≤ 0.5 |
| A36U A43C C49A C55G | ≤ 0.5 |
| U35C A45C C49G A57U G63A | ≤ 0.5 |
| C33U G52A A57U | ≤ 0.5 |
| U35C C55A | ≤ 0.5 |
| C34G A43U C61G | 0.614 |
| C33G U53C | ≤ 0.5 |
| A36U G44C A45U C62U G68A | 0.789 |
| C34A C49U U59C | ≤ 0.5 |
| A36C G39C A65C A69C | ≤ 0.5 |
| C33G G44A G56A | ≤ 0.5 |
| A36C C55U G68C | ≤ 0.5 |
| C33G A42G G52A | ≤ 0.5 |
| C33G A43C G68A | ≤ 0.5 |
| C33U A45G C49A U53A | ≤ 0.5 |
| U35C C46U G51C G63A | 0.619 |

| Variant | yeast fitness |
| --- | --- |
| C34G A42C C62G | 0.631 |
| A36C A37C G51C | ≤ 0.5 |
| C34U G48A | 0.798 |
| C33U A40U G56C | ≤ 0.5 |
| U35G A42G G56C | 0.59 |
| C34U C61U | 1 |
| C34U C61G | ≤ 0.5 |
| C34A G38A | 0.699 |
| C33G A45C G50C | ≤ 0.5 |
| U35G G48C C66U | ≤ 0.5 |
| U35C G50A G67A | ≤ 0.5 |
| U35G A40G U54G | ≤ 0.5 |
| C34A U47A C61A | ≤ 0.5 |
| C33U A69C | 0.726 |
| C34G A40G U64C | 0.578 |
| C33U G38U | 0.632 |
| C33U G38C | 0.609 |
| C34A G39C A40C G56C C61G C62G | ≤ 0.5 |
| U35A A69C A70C | 0.535 |
| C33U A43U C49G G50C C61U | ≤ 0.5 |
| A36C U54C | ≤ 0.5 |
| A36C U54A | ≤ 0.5 |
| C34U G48A C55U | 0.638 |
| A36C G67A | 0.607 |

| Variant | yeast fitness |
| --- | --- |
| A36G C55G | 0.623 |
| A36U C55G U64G | ≤ 0.5 |
| A36G A45U C49U | 0.882 |
| C34G A37C C60G A65U | ≤ 0.5 |
| A36G A37C A45C C46G | 0.554 |
| C34U A40G C46A | 0.579 |
| C34G G50C C62A | ≤ 0.5 |
| C33U A43G C66U | 0.544 |
| U35A U53C | ≤ 0.5 |
| C33U C34A G50A C62U A70C | ≤ 0.5 |
| A37C A42U | 0.809 |
| A36C A42G | 0.633 |
| A36G G56A A69U | 0.718 |
| C34G A37G G38A G50A | ≤ 0.5 |
| U35C A37C G68C A70C | 0.913 |
| C33U U47G C49U | 0.581 |
| C34A U47C | 0.646 |
| C33U G48A A69C | 0.705 |
| A36G A42G C49G | ≤ 0.5 |
| U35A G44C | 0.71 |
| C34U A69C | 0.774 |
| A37C A40C G41C | 0.579 |
| C34U C46A C55G | 0.672 |
| C34U G56A A70G | ≤ 0.5 |

| Variant | yeast fitness |
| --- | --- |
| A36U G38C A43G G68C | ≤ 0.5 |
| C33U A57G | 0.628 |
| A36C A43C C66A | 0.731 |
| A36C G39A A57U | ≤ 0.5 |
| U35A A37U U47A C62U | ≤ 0.5 |
| U35C A40U A42G U47C | 0.601 |
| U35C A37C C62U A65C | ≤ 0.5 |
| C33G A57U A70U | ≤ 0.5 |
| U35G A42G U47A | ≤ 0.5 |
| C34G U54A U59C A65G A70G | 0.84 |
| C34U A40C C62U A65U | ≤ 0.5 |
| U35A C49U U64A | ≤ 0.5 |
| U35A A40U | 0.718 |
| C33U A36C A40U | 0.609 |
| A36G U47A | 0.789 |
| U35C C61G A69G | ≤ 0.5 |
| A36U G48C | 0.648 |
| C34U G41A C55A | ≤ 0.5 |
| A36C U47A G48C A57C A65U | ≤ 0.5 |
| C34A A37G C66U | ≤ 0.5 |
| U35C A45U C49A C66U | ≤ 0.5 |
| C33U C61A | 0.52 |
| C34G G63A A70C | ≤ 0.5 |
| U35C A37U A42G G51A | ≤ 0.5 |

| Variant | yeast fitness |
| --- | --- |
| A36U C49U C62G | ≤ 0.5 |
| C34U A36G C55G A57U G67A | 0.568 |
| C34G A42U | 0.621 |
| C33G C34G C46U | 0.547 |
| A36C A37U A65C | 0.534 |
| C33G G56C G67C | ≤ 0.5 |
| U35C G58C | 0.883 |
| U35G C46U C62U | 0.579 |
| C34U G63A | 0.624 |
| A36C A37C U53G | ≤ 0.5 |
| A36C A45C G48A A65C | ≤ 0.5 |
| A36U A37G G50C | ≤ 0.5 |
| C34A U54A | ≤ 0.5 |
| C34U A36C U53C G67A | ≤ 0.5 |
| C34G C49U C66U | 0.557 |
| A37C A43C C62U | 0.882 |
| A36U C60U | 0.566 |
| C33U A65C | 0.664 |
| U35A C55U A65G | ≤ 0.5 |
| A36C U47A G48C | ≤ 0.5 |
| U35C G44A G48C C55G A69U | ≤ 0.5 |
| A37C A42C C55U | 0.597 |
| U35G A65C | 0.639 |
| C34U A43G C61A | ≤ 0.5 |

| Variant | yeast fitness |
| --- | --- |
| C34G A45G U59G | ≤ 0.5 |
| A36U A45C G63C | 0.614 |
| U35C G41C | 0.718 |
| A36C A40G G58C C60A | 0.537 |
| A37C A43C A45C | ≤ 0.5 |
| A36G G38C U59A | ≤ 0.5 |
| C34U G41C C60A | ≤ 0.5 |
| C34U G41C C60U | ≤ 0.5 |
| A36G A37U | 0.718 |
| A36G A37G | 0.816 |
| C34U A40U A57U | ≤ 0.5 |
| C34G C60G | 0.782 |
| A36G A43G A57C A65U | ≤ 0.5 |
| A36U A40G | 0.549 |
| A36C C46U U53A | 0.639 |
| C33U A42C A70C | 0.671 |
| A37C A40U G51A | 0.538 |
| A36C G41A | 0.587 |
| C34A G67U | 0.717 |
| C34A G67C | 0.782 |
| C34A A40C | 0.747 |
| C34A G41A C55G C66U | ≤ 0.5 |
| A36C G38C A45G G50C | ≤ 0.5 |
| C33G C61U | 0.711 |

| Variant | yeast fitness |
| --- | --- |
| C33G C61A | 0.607 |
| U35C G48C | 0.973 |
| A36C U53C G56U | 0.603 |
| A36U A42U | 0.71 |
| C34G A37G C62A | ≤ 0.5 |
| A36U C55U G56A | 0.864 |
| C34G C55G | 0.567 |
| A36G C46G | 1.08 |
| U35G A40G C49G | ≤ 0.5 |
| C33U G44A C61U | 0.675 |
| A36G A37U G67A | ≤ 0.5 |
| U35A A43G U64C | ≤ 0.5 |
| C33U G39C G51A C60G | ≤ 0.5 |
| U35C G41A A45U | 0.664 |
| A36G A42C U47C | 0.687 |
| C34U A40C A42C G48A C61G G67C G68A | ≤ 0.5 |
| C33U A43U C49G G50C C61U U64C C66U | ≤ 0.5 |
| A36G C49U | 1.02 |
| A36C A37G C49A | 0.541 |
| C34U U47C C55A A70U | 0.562 |
| A36U G48U C66A | ≤ 0.5 |
| A36U C66U | 0.686 |
| C33G A45U C55U | ≤ 0.5 |
